This is an account of results in ChEMBL document CHEMBL4350999, “Enhanced tumor retention of NTSR1-targeted agents by employing a hydrophilic cysteine cathepsin inhibitor” (Eur J Med Chem, 2019).

Each structure is given as a SMILES string. Calls of active or inactive are those of the source. The rule behind the calls is not given here.

In data set [1] the target is T1, Procathepsin L (Homo sapiens, UniProt P07711). The experiment in a line: Inhibition of human liver cathepsin L assessed as pseudo Michaelis-Menten constant at 10 nM using varying levels of Z-Phe-Arg-AMC as substrate measured every 5 mins for 1 hr by fluorescence assay.
T1 sequence (P07711 114-333 limits assumed): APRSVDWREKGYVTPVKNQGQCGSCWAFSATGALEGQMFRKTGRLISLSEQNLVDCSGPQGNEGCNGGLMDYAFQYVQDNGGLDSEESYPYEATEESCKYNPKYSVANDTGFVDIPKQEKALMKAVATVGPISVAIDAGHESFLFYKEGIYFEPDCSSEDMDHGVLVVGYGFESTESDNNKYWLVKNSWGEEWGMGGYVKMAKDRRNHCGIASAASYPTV
Data set [2] in a line: Drug uptake in stomach of SCID mouse xenografted with human HT-29 cells using 177Lu labelled compound at 0.37 MBq/mouse, iv co-treated with D-lysine at 40 mg/kg measured at 24 hrs by gamma counter analysis. It is filed as ADME, organism-based. The following applies: in vivo. The essentials: (§1)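 HT-29 s.c. xenografts in female SCID mice. 177Lu conjugate given i.v. by tail vein at 10 μCi (0.37 MBq)/mouse, co-injected with D-lysine 40 mg/kg. Tissues were taken at 24 h, weighed and gamma counted. Uptake expressed as %ID/g (n = 5, mean ± SD); tumor-to-tissue ratios derived from these values.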
(In xenograft studies the graft and the host belong to different species.)

A short description of data set [3]: Drug uptake in large intestine of SCID mouse xenografted with human HT-29 cells using 177Lu labelled compound at 0.37 MBq/mouse, iv co-treated with D-lysine at 40 mg/kg measured at 24 hrs by gamma counter analysis. The following applies: in vivo. The data set is classed as ADME, organism-based. The procedure, abridged: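 Female SCID mice bore s.c. HT-29 xenografts (5 × 10^6 cells in Matrigel, about 80 mm3). D-lysine 40 mg/kg was co-injected i.v. with 10 μCi (0.37 MBq) of purified 177Lu-conjugate. Tissues were harvested at 24 h, weighed and gamma-counted, reported as %ID/g; mean ± SD, n = 5.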

Data set [4] in a line: Drug uptake in spleen of SCID mouse xenografted with human HT-29 cells using 177Lu labelled compound at 0.37 MBq/mouse, iv co-treated with D-lysine at 40 mg/kg measured at 24 hrs by gamma counter analysis. It is filed as ADME, organism-based. The settings on record: in vivo. The essentials:
as §1

Data set [5] is described as follows: Drug retention in liver of mouse xenografted with human HT-29 cells assessed as tissue-conjugate adduct formation at 29.6 MBq co-treated with D-lysine at 40 mg/kg measured after 72 hrs using 177Lu labelled compound by SDS-PAGE analysis. It is filed as ADME, organism-based. The following applies: in vivo.
Data set [6] in a line: Ratio of drug uptake in SCID mouse xenograted with human HT-29 cells assessed as tumour retention to drug uptake in kidney of SCID mouse xenografted with human HT-29 cells cotreated with D-lysine at 40 mg/kg measured after 24 hrs using 177Lu labelled compound. It is filed as ADME, organism-based, Tumor/Kidney. The following applies: in vivo. The procedure, abridged:
as §1

Data set [7] is described as follows: Drug retention in tumor lysates of mouse xenografted with human HT-29 cells assessed as macromolecule associated radioactivity at 29.6 MBq co-treated with D-lysine measured after 72 hrs using 177Lu labelled compound by gamma counter analysis relative to control. The data set is classed as ADME, tissue-based, Neoplasm. The following applies: in vivo.
The nature of data set [8]: Drug uptake in blood of SCID mouse xenografted with human HT-29 cells pretreated for 1 hr with colchicine at 1 mg/kg, ip followed by 177Lu labelled compound at 0.37 MBq/mouse, iv measured at 24 hrs by gamma counter analysis. It is filed as ADME, organism-based. The following applies: in vivo. The procedure, abridged: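 Female SCID mice bearing s.c. flank HT-29 xenografts (5 × 10^6 cells in Matrigel, ~80 mm3). Given 10 μCi (0.37 MBq) 177Lu conjugate i.v. by tail vein; groups sacrificed at 4, 24, 72 h. Tissues weighed and gamma-counted as %ID/g, excretion as %ID; n = 5, mean ± SD. Blocking arms: colchicine 1 mg/kg i.p. beforehand, or D-lysine 40 mg/kg co-injected.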

Data set [9] is described as follows: Drug retention in tumor lysates of mouse xenografted with human HT-29 cells assessed as macromolecule associated radioactivity at 29.6 MBq measured after 72 hrs using 177Lu labelled compound by gamma counter analysis relative to control. The data set is classed as ADME, tissue-based, Neoplasm. The settings on record: in vivo. The procedure, abridged: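 HT-29 xenograft mice given 800 μCi (29.6 MBq) 177Lu conjugate i.v. and killed at 72 h. Tumor, liver and kidney homogenized in RIPA with protease inhibitor and supernatants run on SDS-PAGE autoradiography. Other supernatant aliquots filtered through 10 kDa MWCO devices to give the % macromolecule-associated radioactivity; n = 3.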

The nature of data set [10]: Drug uptake in liver of SCID mouse xenografted with human HT-29 cells pretreated for 1 hr with colchicine at 1 mg/kg, ip followed by 177Lu labelled compound at 0.37 MBq/mouse, iv measured at 24 hrs by gamma counter analysis. The data set is classed as ADME, organism-based. The following applies: in vivo. The procedure, abridged: (§2)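 HT-29 flank xenografts in female SCID mice (5 × 10^6 cells in Matrigel, about 80 mm3). Colchicine 1 mg/kg was given i.p. before a tail-vein injection of 10 μCi (0.37 MBq) of purified 177Lu-conjugate. Tissues were taken at 24 h, weighed and gamma-counted as %ID/g; mean ± SD, n = 5.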

Data set [11] can be described thus: Ratio of drug uptake in SCID mouse xenograted with human HT-29 cells assessed as tumour retention to drug uptake in liver of SCID mouse xenografted with human HT-29 cells cotreated with D-lysine at 40 mg/kg measured after 24 hrs using 177Lu labelled compound. The data set is classed as ADME, organism-based, Tumor/Liver. The following applies: in vivo.
A short description of data set [12]: Ratio of drug uptake in SCID mouse xenograted with human HT-29 cells assessed as tumour retention to drug uptake in large intestine of SCID mouse xenografted with human HT-29 cells cotreated with D-lysine at 40 mg/kg measured after 24 hrs using 177Lu labelled compound. The following applies: in vivo. The data set is classed as ADME, organism-based, Tumor/Large intestine. The essentials:
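Female SCID mice (5 weeks old) carried subcutaneous flank HT-29 xenografts (5 × 10^6 cells in Matrigel), used at about 80 mm3. They received 10 μCi (0.37 MBq) of purified 177Lu-labelled conjugate i.v. by tail vein, with D-lysine 40 mg/kg co-injected. At 24 h p.i., tissues were excised, weighed and gamma-counted, and %ID/g and tumour-to-tissue ratios were calculated (n = 5).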

Data set [13] in a line: Drug uptake in kidney of SCID mouse xenografted with human HT-29 cells pretreated for 1 hr with colchicine at 1 mg/kg, ip followed by 177Lu labelled compound at 0.37 MBq/mouse, iv measured at 24 hrs by gamma counter analysis. It is filed as ADME, organism-based. The following applies: in vivo. The procedure, abridged: as §2
Data set [14] in a line: Ratio of drug uptake in SCID mouse xenograted with human HT-29 cells assessed as tumour retention to drug uptake in pancreas of SCID mouse xenografted with human HT-29 cells cotreated with D-lysine at 40 mg/kg measured after 24 hrs using 177Lu labelled compound. The data set is classed as ADME, organism-based, Tumor/Pancreas. The settings on record: in vivo.
A short description of data set [15]: Drug retention in kidney lysates of mouse xenografted with human HT-29 cells assessed as macromolecule associated radioactivity at 29.6 MBq co-treated with D-lysine measured after 72 hrs using 177Lu labelled compound by gamma conter analysis relative to control. The data set is classed as ADME, tissue-based. The following applies: in vivo.
Data set [16] is described as follows: Drug uptake in bone of SCID mouse xenografted with human HT-29 cells pretreated for 1 hr with colchicine at 1 mg/kg, ip followed by 177Lu labelled compound at 0.37 MBq/mouse, iv measured at 24 hrs by gamma counter analysis. The data set is classed as ADME, organism-based, Bone element. The settings on record: in vivo. The essentials: as §2
The target in data set [17] is T1, Procathepsin L. The data set can be described thus: Binding affinity to human liver cathepsin L assessed as protein-conjugate adduct formation at 0.74 MBq incubated for 30 mins in presence of DOTA-beta-ala-[N-alpha-Me8, Dmt11, Tle12] NT6-13 using 177Lu labelled compound by SDS-PAGE analysis. The settings on record: 0.74 M. The essentials:
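Purified human liver CatB or CatL (3 nM) in 50 mM sodium acetate/1 mM EDTA pH 5.0 incubated 30 min with 177Lu conjugate (500,000 cpm) in Tris/MgCl2/DTT buffer pH 5.5, alone or with E-64 (10 μM) or N1 (20 μM). Mixtures heated 85 °C 2 min, run on 16% tris-glycine gel at 110 V for 90 min, and read by phosphor autoradiography.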

In the case of `Cc1cc(O)cc(C)c1C[C@H](NC(=O)[C@@H]1CCCN1C(=O)[C@H](CCCNC(=N)N)NC(=O)[C@H](CCCNC(=N)N)N(C)C(=O)[C@@H]1CCCN1C(=O)[C@H](CCCCN)NC(=O)[C@@H](CO)NC(=O)[C@@H](CO)NC(=O)[C@@H](CO)NC(=O)[C@H](Cc1cn(CCNC(=O)[C@H](CCCNC(=N)N)NC(=O)[C@H](CC(C)C)NC(=O)CCC(=O)O)nn1)NC(=O)CN1CCN(CC(=O)O)CCN(CC(=O)O)CCN(CC(=O)O)CC1)C(=O)N[C@H](C(=O)N[C@@H](CC(C)C)C(=O)O)C(C)(C)C`, the K on Procathepsin L [1] was found to be 37 µM.
For the compound `Cc1cc(O)cc(C)c1C[C@H](NC(=O)[C@@H]1CCCN1C(=O)[C@H](CCCNC(=N)N)NC(=O)[C@H](CCCNC(=N)N)N(C)C(=O)[C@@H]1CCCN1C(=O)[C@H](CCCCN)NC(=O)[C@@H](CO)NC(=O)[C@@H](CO)NC(=O)[C@@H](CO)NC(=O)[C@H](Cc1cn(CCNC(=O)[C@H](CCCNC(=N)N)NC(=O)[C@H](CC(C)C)NC(=O)C2OC2C(=O)O)nn1)NC(=O)CN1CCN(CC(=O)O)CCN(CC(=O)O)CCN(CC(=O)O)CC1)C(=O)N[C@H](C(=O)N[C@@H](CC(C)C)C(=O)O)C(C)(C)C` (some centres not stated), the Drug uptake in [2] was 0.21 % ID/g; in [3], 0.8 % ID/g; in data set [4], 1.1 % ID/g; in [5], “Not Active”; in data set [7], 80%; in data set [8], 0.06 % ID/g. Also, the Drug uptake in data set [9] was found to be 80%; in data set [10], 1.4 % ID/g; in data set [13], 26 % ID/g; in data set [15], 80%; in data set [16], 0.36 % ID/g. Further, the Ratio in data set [6] turned out to be 0.2; in data set [11], 9.6; in data set [12], 8; in data set [14] it was 75. At Procathepsin L [17], the outcome was Active.
